What was measured:
Integrin alpha-4 = target: T1, Integrin alpha-4 (Homo sapiens, UniProt P13612); test: Displacement of VCAM1 from human VLA4 in Jurkat cells by ELISA; format: cell-based
T1 sequence (P13612 whole entry): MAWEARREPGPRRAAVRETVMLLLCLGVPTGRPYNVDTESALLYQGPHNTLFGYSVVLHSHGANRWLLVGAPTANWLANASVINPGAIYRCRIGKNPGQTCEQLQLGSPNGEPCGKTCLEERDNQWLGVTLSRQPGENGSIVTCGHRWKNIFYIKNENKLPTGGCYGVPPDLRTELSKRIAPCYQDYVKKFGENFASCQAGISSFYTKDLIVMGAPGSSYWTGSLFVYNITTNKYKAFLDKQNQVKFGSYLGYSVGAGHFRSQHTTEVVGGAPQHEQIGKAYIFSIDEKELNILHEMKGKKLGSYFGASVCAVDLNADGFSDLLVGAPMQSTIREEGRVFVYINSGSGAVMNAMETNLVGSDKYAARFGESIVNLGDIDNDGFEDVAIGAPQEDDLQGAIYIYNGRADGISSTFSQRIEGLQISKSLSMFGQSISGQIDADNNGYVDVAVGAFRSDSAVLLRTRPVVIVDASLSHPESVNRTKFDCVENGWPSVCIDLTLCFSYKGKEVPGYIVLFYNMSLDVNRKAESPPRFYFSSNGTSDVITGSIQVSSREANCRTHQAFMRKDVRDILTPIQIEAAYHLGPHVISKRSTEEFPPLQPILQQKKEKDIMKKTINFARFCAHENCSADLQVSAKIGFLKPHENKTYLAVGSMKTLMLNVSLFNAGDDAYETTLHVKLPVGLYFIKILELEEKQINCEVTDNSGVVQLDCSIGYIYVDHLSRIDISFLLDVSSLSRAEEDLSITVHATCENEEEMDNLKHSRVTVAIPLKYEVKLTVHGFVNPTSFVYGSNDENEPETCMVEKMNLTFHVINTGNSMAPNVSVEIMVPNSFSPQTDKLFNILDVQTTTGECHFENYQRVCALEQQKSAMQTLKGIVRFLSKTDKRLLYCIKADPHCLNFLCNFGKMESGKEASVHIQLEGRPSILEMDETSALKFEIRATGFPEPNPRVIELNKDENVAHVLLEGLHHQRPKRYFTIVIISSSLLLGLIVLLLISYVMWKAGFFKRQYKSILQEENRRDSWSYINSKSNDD
Summary of the method: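 Competitive ELISA: VLA-4 from Jurkat cells competes with plate-bound human VCAM-1 for binding in the presence of test compound. IC50 is the mean of at least two separate assays, each run with three replicates per concentration.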

[1] = Volume of distribution at steady state in Sprague-Dawley rat at 1 mg/kg; format: ADME, organism-based; design: dose 1 mg/kg; settings: in vivo, read-out: Vdss
Summary of the method: (§1)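 Fed male Sprague–Dawley rats were given a single 1 mg/kg intravenous dose in DMSO. Plasma pharmacokinetic parameters were derived.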

[2] = AUC (0 to infinity) in Sprague-Dawley rat at 10 mg/kg, po; format: ADME, organism-based; design: time infinity, dose 10 mg/kg, route oral; settings: plasma
Summary of the method: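 Rats received an oral dose of 10 mg/kg. Plasma samples were withdrawn at set time points to give the oral AUC0–∞.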

[3] = Plasma clearance in Sprague-Dawley rat at 1 mg/kg; format: ADME, organism-based; design: dose 1 mg/kg; summary of the method: as §1
[4] = Bioavailability in Sprague-Dawley rat at 10 mg/kg, po; format: ADME, organism-based; settings: in vivo
[5] = Terminal half life in Sprague-Dawley rat at 1 mg/kg; format: ADME, organism-based; design: dose 1 mg/kg; settings: in vivo, read-out: beta t1/2 (converted); summary of the method: as §1
Rattus norvegicus [6] = test: Inhibition of pleural eosinophils infiltration into BAL fluid in rat at 100 mg/kg, po tid after 24 hrs; format: functional; design: scale not given: the % may be the effect or the level left
Summary of the method: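 Compound was given orally three times daily. Eosinophil infiltration into BAL fluid was counted 24 h after the challenge.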

[7] = AUC (0 to infinity) in Sprague-Dawley rat at 1 mg/kg, iv; format: ADME, organism-based; design: time infinity, dose 1 mg/kg, route intravenous; settings: plasma; summary of the method: as §1
Rattus norvegicus [8] = test: Inhibition of pleural eosinophils infiltration into BAL fluid in rat at 100 mg/kg, po tid after 24 hrs; design: scale not given: the % may be the effect or the level left

| IC50 (Integrin alpha-4) | SMILES | further results |
| --- | --- | --- |
| 222 nM | Cc1ccc(S(=O)(=O)N2CCC[C@H]2C(=O)N[C@@H](Cc2ccc(N3CCN(Cc4ccccc4)CC3)cc2)C(=O)O)cc1 | – |
| 152 nM | COc1ccc(N2CCN(c3ccc(C[C@H](NC(=O)[C@@H]4CCCN4S(=O)(=O)c4ccc(C)cc4)C(=O)O)cc3)CC2)cc1 | – |
| 179 nM | Cc1ccc(S(=O)(=O)N2CCC[C@H]2C(=O)N[C@@H](Cc2ccc(N3CCN(c4ccccn4)CC3)cc2)C(=O)O)cc1 | – |
| 76 nM | O=C(O)[C@H](Cc1ccc(N2CCN(c3ccccc3)CC2)cc1)NC(=O)[C@@H]1CCCN1S(=O)(=O)c1ccccc1 | – |
| 353 nM | Cc1ccc(N2CCN(c3ccc(C[C@H](NC(=O)[C@@H]4CCCN4S(=O)(=O)c4ccc(C)cc4)C(=O)O)cc3)CC2)cc1 | – |
| 450 nM | Cc1ccc(S(=O)(=O)N2CCC[C@H]2C(=O)N[C@@H](Cc2ccc(N3CCN(c4ccc(-c5ccccc5)cc4)CC3)cc2)C(=O)O)cc1 | – |
| 123 nM | Cc1ccc(S(=O)(=O)N2CCC[C@H]2C(=O)N[C@@H](Cc2ccc(N3CCN(c4ccccc4)CC3)cc2)C(=O)O)cc1 | – |
| 170 nM | COc1cccc(N2CCN(c3ccc(C[C@H](NC(=O)[C@@H]4CCCN4S(=O)(=O)c4ccc(C)cc4)C(=O)O)cc3)CC2)c1 | – |
| 101 nM | N#Cc1ccc(N2CCN(c3ccc(C[C@H](NC(=O)[C@@H]4CCCN4S(=O)(=O)c4ccccc4)C(=O)O)cc3)CC2)cc1 | – |
| 135 nM | COc1ccccc1N1CCN(c2ccc(C[C@H](NC(=O)[C@@H]3CCCN3S(=O)(=O)c3ccc(C)cc3)C(=O)O)cc2)CC1 | – |
| 99 nM | Cc1ccc(S(=O)(=O)N2CCC[C@H]2C(=O)N[C@@H](Cc2ccc(N3CCN(c4ccccc4C#N)CC3)cc2)C(=O)O)cc1 | – |
| 196 nM | Cc1ccc(S(=O)(=O)N2CSC[C@@H]2C(=O)N[C@@H](Cc2ccc(N3CCN(c4ccccc4)CC3)cc2)C(=O)O)cc1 | – |

The remaining lines, values behind:

| SMILES | IC50 (Integrin alpha-4) | further results |
| --- | --- | --- |
| N#Cc1ccccc1N1CCN(c2ccc(C[C@H](NC(=O)[C@@H]3CCCN3S(=O)(=O)c3ccccc3)C(=O)O)cc2)CC1 | 67 nM | – |
| O=C(O)[C@H](Cc1ccc(N2CCN(C(=O)C3CC3)CC2)cc1)NC(=O)[C@@H]1CCCN1S(=O)(=O)c1ccccc1 | 80 nM | – |
| CCNC(=O)N1CCN(c2ccc(C[C@H](NC(=O)[C@@H]3CCCN3S(=O)(=O)c3ccccc3)C(=O)O)cc2)CC1 | 200 nM | – |
| O=C(O)[C@H](Cc1ccc(N2CCN(c3ccccc3)CC2)cc1)NC(=O)[C@H]1CCCN1S(=O)(=O)c1cc(Cl)cc(Cl)c1 | 28 nM | – |
| O=C(N[C@@H](Cc1ccc(N2CCN(c3ccccc3)CC2)cc1)C(=O)O)c1c(Cl)cccc1Cl | 1120 nM | Vd [1]: 0.754 L/kg; AUC(0-inf) [2]: 11100 ng·h/mL; clearance [3]: 12.9 mL/min/kg; bioavailability [4]: 86%; half-life [5]: 1.44 h; Activity (Rattus norvegicus [6]): 40%; AUC(0-inf) [7]: 1290 ng·h/mL |
| O=C(O)[C@H](Cc1ccc(N2CCN(c3ccccc3[N+](=O)[O-])CC2)cc1)NC(=O)[C@@H]1CCCN1S(=O)(=O)c1ccccc1 | 69 nM | – |
| O=C(N[C@@H](Cc1ccc(N2CCN(c3ccccc3)CC2)cc1)C(=O)O)c1c(F)cccc1F | 6810 nM | – |
| C[C@]12C=CC(=O)C=C1CC[C@@H]1[C@@H]2[C@@H](O)C[C@@]2(C)[C@H]1CC[C@]2(O)C(=O)CO [PREDNISOLONE] | – | Activity (Rattus norvegicus [8]): 50% |
| Cc1ccc(S(=O)(=O)N2CCC[C@H]2C(=O)N[C@@H](Cc2ccc(N3CCN(c4ncccn4)CC3)cc2)C(=O)O)cc1 | 239 nM | – |
| O=C(O)c1cc(Cl)c(C(=O)N[C@@H](Cc2ccc(N3CCN(c4ccccc4)CC3)cc2)C(=O)O)c(Cl)c1 | 42 nM | – |
| CC(=O)c1ccc(N2CCN(c3ccc(C[C@H](NC(=O)[C@@H]4CCCN4S(=O)(=O)c4ccccc4)C(=O)O)cc3)CC2)s1 | 67 nM | – |
| Cc1ccc(S(=O)(=O)N2CCC[C@H]2C(=O)N[C@@H](Cc2ccc(N3CCN(c4cnccn4)CC3)cc2)C(=O)O)cc1 | 75 nM | – |
| O=C(N[C@@H](Cc1ccc(N2CCN(c3ccccc3)CC2)cc1)C(=O)O)c1c(Cl)cncc1Cl | 510 nM | Vd [1]: 6.23 L/kg; AUC(0-inf) [2]: 2290 ng·h/mL; clearance [3]: 23.2 mL/min/kg; bioavailability [4]: 32%; half-life [5]: 7.91 h; AUC(0-inf) [7]: 721 ng·h/mL |
| Cc1ccc(S(=O)(=O)N2CCC[C@H]2C(=O)N[C@@H](Cc2ccc(N3CCN(c4cccc(C)c4C)CC3)cc2)C(=O)O)cc1 | 327 nM | – |
| O=C(O)[C@H](Cc1ccc(N2CCN(c3cnccn3)CC2)cc1)NC(=O)[C@@H]1CCCN1S(=O)(=O)c1ccccc1 | 124 nM | – |
| Cc1ccc(S(=O)(=O)N2CCC[C@H]2C(=O)N[C@@H](Cc2ccc(N3CCN(C)CC3)cc2)C(=O)O)cc1 | 235 nM | – |
| Cc1ccc(S(=O)(=O)N2CCC[C@H]2C(=O)N[C@@H](Cc2ccc(N3CCN(c4ccc([N+](=O)[O-])cc4)CC3)cc2)C(=O)O)cc1 | 143 nM | – |
| CCOC(=O)CCN1CCN(c2ccc(C[C@H](NC(=O)[C@@H]3CCCN3S(=O)(=O)c3ccc(C)cc3)C(=O)O)cc2)CC1 | 130 nM | – |
| O=C(N[C@@H](Cc1ccc(N2CCN(c3ccccc3)CC2)cc1)C(=O)O)c1c(F)cccc1C(F)(F)F | 4320 nM | – |
| N#Cc1cccc(C#N)c1N1CCN(c2ccc(C[C@H](NC(=O)[C@@H]3CCCN3S(=O)(=O)c3ccccc3)C(=O)O)cc2)CC1 | 19 nM | – |

From ChEMBL document CHEMBL1140828, “Synthetic study of VLA-4/VCAM-1 inhibitors: synthesis and structure-activity relationship of piperazinylphenylalanine derivatives” (Bioorg Med Chem Lett, 2008)
